Shown is part of a subset that was picked to be rich in hits.
Lmaj promast = Leishmania major promastigote growth inhibition, primary screen; 200,000 compounds, 9% hits; Leishmania major promastigotes, resazurin fluorescence viability; AID 1063, 2008; inhibition, % at 10 µM; in the data active means inhibition above about 50%;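 further: promastigotes grown with compound for 44 hours at 28 °C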
T cruzi repl = inhibitors of intracellular T. cruzi growth, primary screen, luminescence, NIH3T3 host cells; inhibition, % (concentration not given with the values); T. cruzi beta-gal in NIH3T3, 90 h; 300,000 compounds, 1.4% hits;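 active means mean inhibition across valid replicates above about 55%, limit read from the data; inconclusive means mean below that limit but half or more replicates reach it; inactive means mean below it, under half of replicates reach it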;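 further: signal also drops with host cell toxicity which is not excluded here; higher percent means less beta-gal luminescence so fewer parasites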
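compound dosing = single 50 nL compound addition per well in DMSO | material = NIH/3T3 host cells with β-galactosidase reporter T. cruzi | input = 5,000 host fibroblasts per well | timing = ≥90 h infection period, 3 h prior cell attachment | read-out basis = percent inhibition of parasite-derived β-gal signal | detection = GalScreen β-gal luminescence, detergent lysis, 60 min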
Hep lipid drop = inhibitors of hepatocyte lipid droplet formation, primary screen, imaging, high-throughput imaging, BODIPY stain; inhibition, % at 6.5 µM; AML12 mouse hepatocytes, oleate lipid droplets; AID 1656, 2009; 240,000 compounds, 0.4% hits;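 active means lipid droplet intensity inhibited by at least 50%, with more than 500 cells counted; inconclusive means wells with under 300 cells, treated as cytotoxic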
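Assay system: AML12 mouse liver cells | Compound dosing: One dose, 6.5 µM compound | Read-out basis: Droplet intensity reduction, % inhibition | Measured by: Fluorescence imaging, 20x objective, two fields per well | Schedule: Overnight treatment with compound plus oleate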
MPTP block = mitochondrial permeability transition pore inhibitors, primary screen, biochemical, isolated mouse mitochondria, absorbance. Ca2+ swelling absorbance, 30 min. inhibition, % at 10 µM. 360,000 compounds, 1.4% hits. AID 602449, 2012;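 active means inhibition of 50% or more, scaled per plate between neutral and stimulator controls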
DTT redox prof = compounds producing H2O2 with reducing agent – biochemical, NIH compound library profiling, artefact control for MLSCN library redox annotation, primary screen; DTT-dependent redox cycling H2O2, phenol red/HRP absorbance; 100% = 100 µM peroxide control, 0% = buffer; activation, % at 10 µM; 200,000 compounds, 0.03% hits; AID 878, 2007;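 active means activation of at least 50% relative to the plate's high and low controls in the primary single-dose screen; inactive means activation below 50%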;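 further: compound incubated with DTT at 0.8 mM final as the reducing agent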
Hits are given with their value; n = inactive; u = inconclusive; x = no result given.

SMILES	Lmaj promast	T cruzi repl	Hep lipid drop	MPTP block	DTT redox prof
COc1cccc(/C=N/Nc2ncnc3scc(-c4ccccc4)c23)c1O	100.0	n	n	n	n
CCOc1nc(Nc2ccc(OC)c(Cl)c2)nc(N2CCN(c3ccc(OC)cc3)CC2)n1	72	n	n	n	n
CCOC(=O)[C@H]1[C@H]2COc3cc(OC)ccc3[C@@H]2N2C(=O)N(c3ccc(Cl)cc3)C(=O)[C@@]12C	x	n	n	n	x
O=C(O)[C@H](Cc1ccccc1)NC(=O)N1CCCCCC1	x	n	n	n	x
O=C(O)CCN1C(=O)/C(=C\c2cccc(OCC(=O)Nc3ccc(Cl)cc3)c2)SC1=S	x	n	n	n	x
Cc1ccc(S(=O)(=O)C(NC(=O)c2ccccc2)=C(Cl)Cl)cc1	62	n	x	n	n
CCOC(=O)c1cc(=O)n(-c2ccc(Cl)cc2C)[nH]1	55	n	n	n	n
Cc1c(Cl)cnc(NC(=O)COC(=O)c2ccc3ncsc3c2)c1Cl	62	n	n	n	n
O=C(CCC(=O)OCC(=O)c1cccc([N+](=O)[O-])c1)NC1CCCCC1	x	n	n	n	x
CCCN(CC(=O)Nc1ccccc1C)C(=O)/C=C/c1ccc(S(=O)(=O)N2CCCCCC2)cc1	x	n	x	n	x
Cn1cc(CC(=O)N2CCN(c3ccc(Cl)cc3)CC2)c2ccccc21	64.7	n	n	n	n
COc1ccccc1CCc1nnc(CCC(=O)NC(C)Cn2nc(C)cc2C)o1 (centres undefined)	n	n	n	n	n
Cc1cnc(CN2CCc3c([nH]c4ccccc34)C2C2CCCCC2)[nH]1 (centres undefined)	54	n	n	n	n
CC1CN(CCCOc2ccccc2[N+](=O)[O-])CC(C)O1 (centres undefined)	90	n	x	n	n
CC(C)C(=O)Nc1nnc(CSCc2ccccc2F)s1	91	n	n	n	n
Cn1c(-c2ccc3c(c2)OCO3)cnc1N	n	n	n	n	n
COc1ccc(CN(C(=O)c2nsc(Cl)c2Cl)C(C(=O)NC2CCCC2)c2ccc(C)cc2)cc1 (centres undefined)	71	n	n	n	n
O=C(NNc1nc(-c2ccccc2)cs1)c1ccco1	67	n	n	n	n
COc1ccc2oc(C(=O)N3CCN(C/C=C/c4ccccc4)CC3)c(C)c2c1	x	x	x	n	x
COc1ccc(N2C(=O)Cc3ccccc3C2=O)cc1	x	n	n	n	x
COc1ccc(C2c3c(ncn(CCN4CCOCC4)c3=N)Oc3ccc4ccccc4c32)cc1 (centres undefined)	100	n	n	n	n
COc1ccc(C(c2nnnn2C2CCCC2)N2CCN(C3CCCC3)CC2)cc1OC (centres undefined)	83.2	n	n	n	n
CC(=O)C1=C(C)Nc2ncnn2C1c1ccccc1OCc1ccccc1 (centres undefined)	61	n	n	n	n
O=C(Cn1c(=O)oc2ccccc21)NCC1COc2ccccc2O1 (centres undefined)	x	n	n	n	x
Cc1ccc(/C=C/C(=O)O)cc1S(=O)(=O)N1CCc2ccccc21	x	n	n	n	x
SMILES	Lmaj promast	T cruzi repl	Hep lipid drop	MPTP block	DTT redox prof
Fc1ccc2c(c1)Sc1ccc(Cl)cc1CC2N1CCN(CCC2OCCO2)CC1 (centres undefined)	x	n	x	n	x
CCN(c1ccccc1)S(=O)(=O)c1cccc(C(=O)NCc2ccncc2)c1	x	n	x	n	x
NC(=S)N/N=C/c1ccc(-c2cc(Cl)ccc2Cl)o1	100	67	n	n	n
Fc1ccccc1OCCCN1CCOCC1	51	n	n	n	n
Cc1ccc(OCCn2c(=S)[nH]c3ccccc32)c(C(C)C)c1	x	n	n	n	x
O=C(CNC(=O)c1ccc2c(c1)OCCO2)N=Nc1c(O)[nH]c2ccccc12	x	n	n	n	x
COc1cccc(Nc2nc(-c3sc(NC(=O)CC(C)C)nc3C)cs2)c1	81	n	x	n	n
Cc1cccc2cc(CN(C(=S)NCC(C)C)C3CCCC3)c(=O)[nH]c12	64.7	n	n	n	n
CCN(CC)S(=O)(=O)c1ccc(Cl)c(NC(=O)COC(=O)/C=C/c2ccc(O)c(OC)c2)c1	n	n	n	n	n
C=CCN(CC=C)c1cnn(-c2nc3ccccc3[nH]2)c(=O)c1Cl	65	n	n	n	n
Cn1nnnc1Sc1ccc([N+](=O)[O-])cc1Cl	n	n	n	n	n
O=C(NCCCN1CCOCC1)c1cccc(NC(=O)c2ccccc2)c1	x	n	x	n	x
O=C(COC(=O)/C=C/c1cccc(F)c1)NC(=O)NCc1ccccc1	x	x	x	n	x
Cc1cc(-c2nnc(CCC(=O)NCc3ccc(OC(F)(F)F)cc3)o2)no1	x	n	n	n	x
CC(Oc1cccnc1[N+](=O)[O-])C(=O)Nc1ccc(Cl)cn1 (centres undefined)	x	x	x	n	x
COC(=O)[C@@]1(Cc2ccc(F)cc2)[C@H]2c3cc(C(=O)N(C)C)n(Cc4ccc(OC(F)(F)F)cc4)c3C[C@H]2CN1C(=O)c1ccccc1	83	n	n	x	n
O=S(=O)(c1ccc(SCc2c(F)cccc2Cl)nc1)N1CCCC1	x	x	x	n	x
Cc1ccc(C(C(=O)NC2CCCCC2)N(C(=O)CCCC(=O)Nc2ccccn2)c2ccc3c(c2)OCCO3)cc1 (centres undefined)	68	n	n	n	n
COCCn1ccc2c(OCC(=O)NCc3ccc(C)cc3)cccc2c1=O	x	n	x	n	x
Cc1cc(C)n(-c2nc3c(c(=O)[nH]c(=O)n3C)n2CC(O)c2ccccc2)n1 (centres undefined)	n	n	n	n	n
CCOC(=O)C1(CCCc2ccccc2)CCN(C2CCSCC2)CC1	85	n	n	n	n
c1ccc(CNc2ccc(CNc3ncn[nH]3)cc2)cc1	64	n	n	n	n
O=C(O)c1ccc(N2CCCS2(=O)=O)cc1	x	n	n	n	x
O=C(N/N=C/c1ccc([N+](=O)[O-])o1)c1cc(-c2ccc(-c3ccccc3)cc2)nc2ccccc12	100	n	u	n	n
CC(=O)c1ccc(NC(=O)CC23CC4CC(C2)CC(n2nnc(C)n2)(C4)C3)cc1	n	n	n	n	n
SMILES	Lmaj promast	T cruzi repl	Hep lipid drop	MPTP block	DTT redox prof
CCCC(=O)NC(c1ccc(OC)c(OC)c1)c1c(O)ccc2ccccc12 (centres undefined)	100	n	x	n	n
CN(C)CCCn1c2c(c(SCC(=O)Nc3cccc4ccccc34)nc1=O)CCC2	x	57	x	n	x
O=C(CN1C(=O)/C(=C/c2cccc(Br)c2)SC1=S)Nc1cccnc1	n	n	n	n	n
CN(C)CCCN(C(=O)c1ccc(Br)s1)c1nc2cc3c(cc2s1)OCO3	74.5	n	n	n	n
COc1ccc(Cn2nnnc2C(c2cccs2)N2CCN(c3ccccc3)CC2)cc1 (centres undefined)	n	n	x	n	n
CCOC(=O)C(C)Oc1ccccc1C1NC(=O)NC(C)=C1C(=O)Nc1ccc(C)c(C)c1 (centres undefined)	76	n	u	n	n
CC(Oc1cccc(Cl)c1)C(=O)N1CCCN(C)CC1 (centres undefined)	x	n	n	n	x
Cc1ccc(S(=O)(=O)NCCCN2CCOCC2)c(C)c1	52.4	n	x	n	n
Cc1ccccc1NC(=S)N(Cc1cccnc1)Cc1ccccc1Cl	92.5	76.0	n	n	n
CCCn1c(N)c(C(=O)CN(C)CC(=O)Nc2ccccc2C(F)(F)F)c(=O)[nH]c1=O	x	x	x	n	x
CSCC(C)N1CCC(CO)(CCCc2ccccc2)CC1 (centres undefined)	91	n	n	n	n
COc1cccc(C(NC(C)=O)c2nc(-c3ccncc3)cs2)c1 (centres undefined)	x	x	x	n	x
COc1ccc(-c2ccc(CN3C(C)C(=O)N(Cc4cn(CCC5OCCO5)nn4)CCS3(=O)=O)cc2)cc1OC (centres undefined)	x	x	x	n	x
CC(=O)N1CCN(C2c3cccc4cccc(c34)C2NS(=O)(=O)c2ccccc2)CC1 (centres undefined)	n	n	n	n	n
Cc1cc(C(=O)CSc2nc(N)cc(N)n2)c(C)n1-c1cccc(F)c1	77	n	n	n	n
